Experiment [1] in a line: Growth inhibition of human Hey-C2 cells after 72 hrs by MTS assay. It counts as functional. As to conditions: Hey-C2, 72 h. The gist of the method:
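Hey-C2 ovarian cancer cells grown in RPMI 1640 with 10% fetal calf serum; 2–4,000 cells per well in triplicate, adhered overnight, then exposed to drug for 72 h at 37 °C. MTS reagent (0.05 mg/mL) added for 4 h at 37 °C, absorbance read at 490 nm, normalized to media-alone wells. GI50 is the average of three experiments.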

The target of experiment [2] is T1, DNA repair nuclease/redox regulator APEX1 (Homo sapiens, UniProt P27695). The experiment can be described thus: Inhibition of Ape1/ref-1 redox activity in presence of 0.02 mM DTT and human Hey-C2 cells nuclear extracts by EMSA. It is filed as cell-free. The gist of the method:
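Purified Ape1 reduced with 1.0 mM DTT at 37 °C for 10 min, then diluted in PBS. Poly(dI-dC) added for 5 min, then HEX-labeled AP-1 consensus duplex (0.1 pmol) for 30 min at room temperature. Final DTT 0.02 mM.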

For experiment [3], the target named is T1, DNA repair nuclease/redox regulator APEX1. The experiment can be described thus: Inhibition of Ape1/ref-1 endonuclease activity up to 100 uM.

The source made the active and inactive calls. The calls are words filed in the database; no cut-off is given here.

In ChEMBL document CHEMBL1156823, “Design and synthesis of novel quinone inhibitors targeted to the redox function of apurinic/apyrimidinic endonuclease 1/redox enhancing factor-1 (Ape1/ref-1)” (J Med Chem, 2010) one finds GI50, IC50 and inhibition data, which are given here for 20 compounds.

T1 sequence (P27695 whole entry): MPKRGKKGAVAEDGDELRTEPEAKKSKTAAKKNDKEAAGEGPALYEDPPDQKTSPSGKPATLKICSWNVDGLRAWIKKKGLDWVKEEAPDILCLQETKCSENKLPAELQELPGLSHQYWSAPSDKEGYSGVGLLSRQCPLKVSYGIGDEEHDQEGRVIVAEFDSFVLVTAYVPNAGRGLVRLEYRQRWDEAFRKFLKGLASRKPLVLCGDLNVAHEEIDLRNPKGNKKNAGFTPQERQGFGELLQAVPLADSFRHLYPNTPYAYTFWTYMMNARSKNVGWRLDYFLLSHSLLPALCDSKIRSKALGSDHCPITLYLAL

What is called GI50 is the concentration that inhibits growth by half. What is called IC50 is the point on the concentration scale where inhibition reaches its midpoint. In experiment [1], `COC1=C(OC)C(=O)C(/C=C(\C)C(=O)O)=C(Cl)C1=O` displayed a GI50 of 45 µM. Moreover, in experiment [2], the IC50 is 3 µM. In addition, the inhibition result in experiment [3] was “inactive”.
The corresponding values for `C/C(=C\C1=CC(=O)c2ccccc2C1=O)C(=O)O` are 20 µM, 3 µM and “inactive”.
`C/C(=C\C1=C(Br)C(=O)c2ccccc2C1=O)C(=O)O`: the GI50 in experiment [1] stood at 13 µM.
As to `C/C(=C\C1=C(Cl)C(=O)c2ccccc2C1=O)C(=O)O`, the GI50 in experiment [1] stood at 15 µM. Further, the inhibition entry in experiment [3] is “inactive”.
The compound `CCCC/C(=C\C1=C(C)C(=O)C(OC)=C(OC)C1=O)C(=O)O` returned a GI50 in experiment [1] of 85 µM. In experiment [3], the inhibition entry was “inactive”.
For `CCCCCCCCC/C(=C\C1=C(C)C(=O)C(OC)=C(OC)C1=O)C(=O)NCCO`, growth in experiment [1] was halved (GI50) at 35 µM. Besides, the inhibition entry in experiment [3] was “inactive”.
As to `CCCCCCCCC/C(=C\C1=C(C)C(=O)C(OC)=C(OC)C1=O)C(=O)O` [APX-3330], the GI50 in experiment [1] worked out at 35 µM. Besides, the inhibition result in experiment [3] was “inactive”.
In the case of `COC1=C(/C=C(\C)C(=O)O)C(=O)c2ccccc2C1=O`, the GI50 in experiment [1] turned out to be 40 µM. Moreover, in experiment [2], the IC50 is 1 µM. In addition, the inhibition result in experiment [3] is “inactive”.
The matching figures for `COCC/C(=C\C1=C(Br)C(=O)c2ccccc2C1=O)C(=O)O`: 25 µM, 1 µM and “inactive”.
As to `C/C(=C/C1=C(Cl)C(=O)c2ccccc2C1=O)C(=O)O`, the GI50 in experiment [1] came to 30 µM. The IC50 in experiment [2] came out at 2 µM. The inhibition result in experiment [3] is “inactive”.
On to `COCC/C(=C\C1=C(C)C(=O)c2ccccc2C1=O)C(=O)O`, for which the GI50 in experiment [1] amounted to 30 µM. In addition, in experiment [3], the inhibition entry is “inactive”.
Take `C/C(=C\C1=C(Cl)C(=O)c2ccccc2C1=O)C(=O)NCCO`: in experiment [1], the GI50 turned out to be 8 µM. In addition, the IC50 in experiment [2] came to 1 µM. Besides, the inhibition result in experiment [3] was “inactive”.
Compound `CSC1=C(/C=C(\C)C(=O)O)C(=O)c2ccccc2C1=O` returned a GI50 in experiment [1] of 30 µM. Besides, the inhibition result in experiment [3] is “inactive”.
The compound `COC1=C(OC)C(=O)C(/C=C(\C)C(=O)O)=C(C)C1=O` showed a GI50 in experiment [1] of 130 µM. Besides, the inhibition result in experiment [3] was “inactive”.
Regarding `C/C(=C\C1=C(F)C(=O)c2ccccc2C1=O)C(=O)O`, the GI50 in experiment [1] was determined as 50 µM. Further, the inhibition result in experiment [3] was “inactive”.
The compound `CC1=C(/C=C(\C)C(=O)O)C(=O)c2ccccc2C1=O` registered a GI50 in experiment [1] of 45 µM. For the same compound, the inhibition result in experiment [3] was “inactive”.
Compound `COCC/C(=C\C1=C(C)C(=O)C(OC)=C(OC)C1=O)C(=O)O` showed a GI50 in experiment [1] of 200 µM. In experiment [3], the inhibition entry is “inactive”.
Take `COCC/C(=C\C1=C(Cl)C(=O)c2ccccc2C1=O)C(=O)O`: in experiment [1], the GI50 is 30 µM. Moreover, the inhibition entry in experiment [3] was “inactive”.
Consider `COC1=C(OC)C(=O)C(/C=C/C(=O)O)=C(C)C1=O`, for which growth in experiment [1] was halved (GI50) at 250 µM. Further, the inhibition entry in experiment [3] is “inactive”.
In experiment [1], `O=C(O)CCC1=C(Br)C(=O)c2ccccc2C1=O` returned a GI50 of 15 µM. Also, the inhibition entry in experiment [3] is “inactive”.
